Source: ChEMBL document CHEMBL3259682, “Synthesis, β-haematin inhibition, and in vitro antimalarial testing of isocryptolepine analogues: SAR study of indolo[3,2-c]quinolines with various substituents at C2, C6, and N11” (Bioorg Med Chem, 2014)

Experiments:
[1] = test system: Plasmodium falciparum; assay: Antimalarial activity against erythrocytic stage of chloroquine-sensitive Plasmodium falciparum NF54 after 48 hrs by [3H]-hypoxanthine incorporation assay; type: functional, organism-based
Outline: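 ³H-hypoxanthine incorporation against P. falciparum NF54. DMSO stocks at 10 mg/mL were added to cultures in hypoxanthine-free RPMI 1640 with HEPES, NaHCO₃, neomycin and Albumax, using human A⁺ red cells at 2.5% haematocrit and 0.3% parasitaemia. Eleven 3-fold serial dilutions were tested. Incubation was under 4% CO₂/3% O₂/93% N₂. ³H-hypoxanthine was added after 48 h, followed by a further 24 h. Cells were harvested onto glass-fibre filters. IC₅₀ is the mean of two independent assays.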

[2] = test system: L6; assay: Cytotoxicity against rat L6 cells after 70 hrs by Alamar Blue assay; type: functional, cell-based; conditions: L6, 70 h
Outline: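 Rat skeletal myoblast L6 cells, 4000 per well, in RPMI 1640 with 1% L-glutamine and 10% fetal bovine serum. Eleven 3-fold serial drug dilutions were tested. Alamar Blue was added for a final 2 h. Fluorescence was read at excitation 536 nm and emission 588 nm. IC₅₀ is the mean of two independent assays.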

[3] = Selectivity index, ratio of IC50 for rat L6 cells to IC50 for erythrocytic stage of chloroquine-sensitive Plasmodium falciparum NF54; type: toxicity, cell-based; conditions: read-out: Ratio IC50
Outline: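 Selectivity index is the L6 cytotoxicity IC₅₀ divided by the NF54 antiplasmodial IC₅₀. Each IC₅₀ is the mean of two independent assays.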

[4] = Binding affinity to haematin assessed as inhibition of beta-haematin formation after 5 to 6 hrs by pyridine-ferrichrome-based method
Outline: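 Detergent (NP-40) mediated β-haematin formation assay, run manually. Compounds came from 20, 2 and 0.4 mM DMSO stocks, tested at 0–1000 µM final. Haematin was 100 µM final in 0.5 M acetate buffer, pH 4.8. Incubation was 5–6 h at 37 °C. Read-out used the pyridine-ferrichrome method with UV–vis absorbance. IC₅₀ came from sigmoidal dose–response fits.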

[5] = test system: Plasmodium falciparum; assay: Antimalarial activity against erythrocytic stage of chloroquine/pyrimethamine-resistant Plasmodium falciparum K1 after 48 hrs by [3H]-hypoxanthine incorporation assay; type: functional, organism-based
Outline: (§1)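 Chloroquine/pyrimethamine-resistant K1 and drug-susceptible NF54 P. falciparum were grown in hypoxanthine-free RPMI 1640 with HEPES, NaHCO₃, neomycin and Albumax, in human A⁺ erythrocytes at 2.5% haematocrit and 0.3% parasitaemia. DMSO stocks were 10 mg/mL, tested in eleven 3-fold dilutions under 4% CO₂/3% O₂/93% N₂. ³H-hypoxanthine was added at 48 h, then 24 h more before filter harvest. IC₅₀ is the mean of two assays; RI = K1/NF54 IC₅₀.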

[6] = Resistance index, ratio of IC50 for chloroquine/pyrimethamine-resistant Plasmodium falciparum K1 to IC50 for erythrocytic stage of chloroquine-sensitive Plasmodium falciparum NF54; type: functional; outline: as §1
[7] = Selectivity index, ratio of IC50 for rat L6 cells to IC50 for chloroquine/pyrimethamine-resistant Plasmodium falciparum K1; type: toxicity, cell-based; conditions: read-out: Ratio IC50
[8] = test system: Plasmodium berghei; assay: Antimalarial activity against Plasmodium berghei infected in Swiss mouse assessed as reduction in parasitemia at 50 mg/kg, ip qd administered for 4 days measured on day 4 post last dose by FACS analysis relative to control; type: functional; design: scale not given: the % may be the effect or the level left; conditions: route intraperitoneal
Outline: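 Plasmodium berghei-infected mice, standard '4 Day Test'. Parasitaemia measured by FACS. Activity is the difference between mean percent parasitaemia of control (n = 5 mice) and treated groups, expressed as a percentage of control.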

[9] = test system: Plasmodium berghei; assay: Antimalarial activity against Plasmodium berghei infected in Swiss mouse assessed as survival at 50 mg/kg, ip qd administered for 4 days measured on day 4 post last dose; type: functional; conditions: route intraperitoneal

Row | SMILES | IC50 [1] | IC50 [2] | selectivity ratio [3] | IC50 [4] | IC50 [5] | Ratio IC50 [6] | selectivity ratio [7] | Activity [8] | Survival [9]
1 | NCCCNc1nc2ccccc2c2[nH]c3ccccc3c12 | 13.7 nM | 627 nM | 45.8 | 116000 nM | 82.7 nM | 6 | 7.6 | – | –
2 | CC(CNC(=O)Nc1ccccc1)CNc1nc2ccc(Cl)cc2c2[nH]c3ccccc3c12 (stereo unspecified) | 10.9 nM | 4110 nM | 377 | 14600 nM | 17.5 nM | 1.6 | 235 | – | –
3 | Cc1ccc2nc(NCCCNC(=O)Nc3ccccc3)c3c4ccccc4[nH]c3c2c1 | 23.6 nM | 966 nM | 40.9 | 17200 nM | 42.5 nM | 1.8 | 22.7 | – | –
4 | NCCCCCCNc1nc2ccccc2c2[nH]c3ccccc3c12 | 15 nM | 1180 nM | 78.8 | 49600 nM | 90.2 nM | 6 | 13.1 | – | –
5 | NCCCCCNc1nc2ccccc2c2[nH]c3ccccc3c12 | 12.6 nM | 816 nM | 64.8 | 81000 nM | 25.1 nM | 2 | 32.5 | – | –
6 | CC(C)(CNC(=O)Nc1ccccc1)CNc1nc2ccc(Cl)cc2c2[nH]c3ccccc3c12 | 10.6 nM | 4000 nM | 378 | 11700 nM | 16.9 nM | 1.6 | 236 | 38% | 4 days
7 | CC(CN)CNc1nc2ccc(Cl)cc2c2[nH]c3ccccc3c12 (stereo unspecified) | 29.5 nM | 1920 nM | 65 | 12700 nM | 59 nM | 2 | 32.5 | – | –
